Screening data from PubChem BioAssay.
Only some compounds are listed: those with a hit (about 2.6% of all), similar ones and a draw of the others.
CHT allo act: CHT positive allosteric modulators, primary screen, cell-based, membrane potential dye, choline EC20; CHT-expressing cells; hits give high values; LV-AA mutant CHT in HEK293 cells; B-score at 10 µM; 310,000 tested, 0.49% active;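 active = initial fluorescence not abnormally high and integrated response B-score, plate-corrected, over 3 SD above library mean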
Rad51 HR inh: human RAD51 strand exchange inhibitors, primary screen, biochemical, fluorescence. 200,000 tested, 0.085% active. inhibition, % at 10 µM. DNA repair protein RAD51 homolog 1 (Homo sapiens), Q06609. hRad51 DNA strand exchange, fluorescence dequenching;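 active = inhibition above 40% at the single screening dose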;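 note: 0% = DMSO control wells and 100% = blanks with heterologous ssDNA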
Target sequence (Q06609 whole entry, looked up): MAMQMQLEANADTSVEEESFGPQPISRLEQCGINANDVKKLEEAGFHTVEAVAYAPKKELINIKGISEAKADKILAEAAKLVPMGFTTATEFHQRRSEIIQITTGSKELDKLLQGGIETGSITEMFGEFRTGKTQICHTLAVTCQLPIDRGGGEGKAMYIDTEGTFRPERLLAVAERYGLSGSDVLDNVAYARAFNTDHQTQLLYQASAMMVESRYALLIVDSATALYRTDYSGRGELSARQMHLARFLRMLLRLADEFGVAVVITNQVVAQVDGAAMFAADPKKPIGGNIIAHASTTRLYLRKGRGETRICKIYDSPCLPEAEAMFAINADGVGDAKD
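Assay system: Human Rad51 nucleoprotein filaments preassembled on unlabelled ssDNA | Reagent: Donor/quencher-labelled 47-bp dsDNA substrate | Doses: One concentration, 10 µM final | Times: 37 °C 15-min filament assembly, 30-min compound preincubation, 15-min exchange | Technique: Fluorescein emission 520 nm, excitation 485 nm | Benchmarks: Plate control and blank wells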
KCC2 mod: KCC2 cotransporter modulators, thallium flux, primary screen, cell-based, HEK293 KCC2, FluoZin-2 fluorescence, MLSMR; KCC2 cells, thallium flux FluoZin-2 fluorescence; B-score of Tl+ flux slope (higher = more flux/activation; lower = inhibition) at 10 µM; AID 1456, 2008; 190,000 tested, 2.2% active;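 active = thallium flux slope and its plate-corrected score both differing from the plate sample mean at a set confidence after two filtering rounds, in either direction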;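 note: slope of fluorescence scaled to starting intensity during 10 to 20 s after thallium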
CHT inh: inhibitors of human choline transporter CHT | CHT-expressing cells, membrane potential dye, choline response; hits give low values | B-score at 10 µM | 310,000 tested, 0.86% active | AID 488975, 2010;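 active = B-score over 3 SD under the library average, and starting fluorescence ratio not unusually high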;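 note: choline stimulus applied at its EC90 after an EC20 pre-addition; B-score computed on integrated fluorescence ratio after choline addition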
KCC2 secondary: KCC2 modulators in sodium-free buffer, confirmation, cell-based, HEK293 KCC2, thallium flux, secondary assay; shares compounds with KCC2 mod; FluoZin2 fluorescence; hits give high values; normalised thallium flux (F/F0 slope) at 10 µM; 3,700 tested, 15% active; AID 1713, 2009;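 active = thallium flux slope above the same plate's solvent-only control mean plus 3 SD; inconclusive = the two replicate wells disagree; inactive = no significant difference from solvent-only control wells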
KCC2 bumet counter: thallium flux persisting under bumetanide in KCC2 cells, confirmation, counter-screen for KCC2 modulator project, cell-based, HEK293 KCC2, FluoZin2, secondary assay 3 | shares compounds with KCC2 mod | HEK293-KCC2 + bumetanide/ouabain; hits give high values | normalized thallium flux at 10 µM | 3,700 tested, 49% active;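 active = thallium entry rate above the same plate's blocked-transporter control wells by more than 3 SD; inconclusive = the two repeat wells disagree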;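 note: raw slope of fluorescence over initial fluorescence between 10 and 20 s after thallium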
KCC2 sec2: KCC2 modulators without ouabain present, confirmation, cell-based, HEK293 KCC2, thallium flux, FluoZin2, secondary assay 2 | shares compounds with KCC2 mod | thallium flux FluoZin2 fluorescence; actives lie on both sides; F/F0 rise rate, 10–20 s post-thallium | normalized thallium flux at 10 µM | 3,700 tested, 23% active | AID 1715, 2009;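 active = thallium flux slope more than 3 SD above or below the plate's solvent-only control mean, mostly below; inconclusive = the two repeat wells disagreed; inactive = no significant shift from solvent-only controls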;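 note: raw slope with 0.1% DMSO as baseline and bumetanide as block control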
HEK293 Tl flux: thallium flux modulation in parental HEK cells, confirmation, counter-screen for KCC2 modulator project, cell-based, counterscreen 1. shares compounds with KCC2 mod. HEK293 parental cells, thallium flux FluoZin2, ouabain; baseline-ratio fluorescence slope, 10–20 s after thallium. thallium flux rate (normalised fluorescence) at 10 µM. 3,700 tested, 46% active. AID 1716, 2009;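 active = thallium flux rate significantly above the same plate's solvent-only control wells, beyond their mean plus 3 SD; inconclusive = the two replicate wells gave conflicting results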
KCC2 ouabain: KCC2 inhibitors and activators, ouabain retest, confirmation, HEK-KCC2 cells; shares compounds with KCC2 mod; HEK293-KCC2, thallium flux FluoZin2 fluorescence; bidirectional: low = inhibitor, high = activator; raw Tl+ flux slope (below DMSO = inhibition, above = activation) at 10 µM; 3,700 tested, 48% active;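 active = thallium flux slope beyond 3 SD from same-plate DMSO control mean in most replicates, usually higher, sometimes lower; inconclusive = repeat tests gave conflicting results; inactive = no significant difference from controls in most replicates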;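 note: slope of initial-normalized fluorescence between seconds 10 and 20 after thallium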
HEK counter2: native HEK Tl+ uptake effects, second counter-screen – HEK cells, counterscreen 2, counter-screen for KCC2 modulator project, confirmation | 3,700 tested, 33% active | HEK293 parental, thallium flux FluoZin-2 fluorescence slope | AID 1718, 2009 | shares compounds with KCC2 mod | thallium flux slope at 10 µM;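 active = thallium flux slope above the same plate's solvent-control mean plus 3 SD in both duplicate wells; inconclusive = duplicate wells that disagreed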;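 note: run without ouabain in cells lacking the KCC2 cotransporter; slope of fluorescence scaled to its starting value between 10 and 20 s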
Numbers without * were called inactive; i = inactive; ? = inconclusive; / = no result shown.

SMILES	CHT allo act	Rad51 HR inh	KCC2 mod	CHT inh	KCC2 secondary	KCC2 bumet counter	KCC2 sec2	HEK293 Tl flux	KCC2 ouabain	HEK counter2
CCCCC[n+]1ccn(-c2nc3ccccc3nc2[N-]S(=O)(=O)c2ccccc2)c1	i	/	-2.1	i	/	/	/	/	/	/
CC(C)N(Cc1nc(-c2ccccc2)no1)C(=O)CN(C)S(=O)(=O)c1ccc(Br)cc1	i	-3	0.072	i	0.008	0.0056	0.033	0.0076	0.02	0.011
Cc1ccc(CCSc2ccc(C(C)C)cc2)cn1	i	9	-2.3	i	/	/	/	/	/	/
S=c1[nH]nc(-c2cccs2)n1C1CCCCC1	i	9	11*	i	0.011	0.016*	0.036	0.013*	0.026*	?
Cc1cccc(Nc2nnc(SCC(=O)c3ccc(Br)s3)s2)c1C	i	11	-4.3*	i	?	?	0.027*	0.0075	0.011*	0.011
Fc1ccccc1COc1ccc2ccccc2c1CNc1nn[nH]n1	i	0	-5.9*	i	0.0059	0.0043	0.02*	?	0.0087*	?
CC(=O)Nc1ccc(NC(=O)Cn2c(=O)n(-c3ccc(C)cc3)c(=O)c3oc4ccccc4c32)cc1	i	7	0.11	i	/	/	/	/	/	/
CCOC(=O)c1ccc(Oc2nc(NC)nc(OC)n2)cc1	i	1	-4.2*	i	0.0089	0.0071	0.036	0.0045	0.02	0.011
CCOC(=O)c1ccccc1NC(=O)C1COc2ccccc2O1 (stereo unspecified)	i	1	-5.2*	i	0.0094	0.0048	0.03	0.0066	0.024	0.0097
O=C(O)c1ccc(NCCC2=CCCCC2)c([N+](=O)[O-])c1	i	4	-0.57	i	/	/	/	/	/	/
O=C(COC(=O)C1CCN(c2ccc(C(F)(F)F)cn2)CC1)Nc1ccc(Cl)cc1	i	/	/	i	/	/	/	/	/	/
COc1ccc(-c2cc(CNC(=O)CN(C)Cc3ccccc3)on2)cc1	i	/	/	i	0.0058	0.0049	0.024*	0.0068	0.013*	0.0094
Cc1ccc(-c2cc(-c3n[nH]c(=S)n3C)c3ccccc3n2)cc1	i	19	11*	i	0.0092	0.044*	0.031	0.012*	?	?
COc1cc(CCN2C(=O)c3cccc4cccc(c34)C2=O)c(S(=O)(=O)NCCCO)cc1OC	i	7	/	i	/	/	/	/	/	/
Cc1ccc(S(=O)(=O)CC(=O)c2cc3cccc(C)c3oc2=O)cc1	i	/	/	i	/	/	/	/	/	/
CCOc1ccc(NS(=O)(=O)c2ccc(C(=O)NCC(c3cccs3)N3CCOCC3)cc2)cc1 (stereo unspecified)	i	/	/	i	/	/	/	/	/	/
Cc1ccc(NC(=O)c2ccc3c(c2)OCCO3)cc1S(=O)(=O)Nc1cccc(Cl)c1	i	-4	0.68	i	/	/	/	/	/	/
Cc1c(Cl)sn(-c2ccc(Cl)cc2)c1=O	/	5	-5.9*	/	0.0062	0.0048	0.023*	0.0069	0.012*	?
